Test results from ChEMBL document CHEMBL5370680, “Design and Biological Evaluation of Piperazine-Bearing Nitrobenzamide Hypoxia/GDEPT Prodrugs: The Discovery of CP-506” (ACS Med Chem Lett, 2023).

tested on: not listed separately; test: Selectivity ratio of IC50 for antiproliferative activity against wild type human NCI-H1299 cells to IC50 for antiproliferative activity against human NCI-H1299 cells expressing AKR1C3; format: functional; conditions: time 4 hrs
In short: (§1)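 Ratio of mean IC50 in non-transfected wild-type cells to mean IC50 in the AKR1C3- or NfsA_Ec-transfected line. IC50 is from a 4 h prodrug exposure and 5 days' regrowth.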

Row | Compound | Ratio IC50
1 | CN1CCN(C(=O)c2cc(N(CCBr)CCBr)c(S(C)(=O)=O)cc2[N+](=O)[O-])CC1 | 1

tested on: NCI-H1299; test: Antiproliferative activity against human NCI-H1299 cells expressing NfsA of Escherichia coli assessed as cell growth inhibition measured after 4 hrs; format: functional; conditions: NCI-H1299, 4 h
In short: (§2)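 Monolayer antiproliferative assay using wild-type cells and isogenic lines transfected with AKR1C3 or E. coli NfsA. Cells exposed to prodrug for 4 h, then regrown for 5 days. IC50 is 50% growth inhibition versus untreated controls. Mean values reported, CV <20%.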

Row | Compound | IC50 [µM]
2 | CN1CCN(C(=O)c2cc(N(CCBr)CCBr)c(S(C)(=O)=O)cc2[N+](=O)[O-])CC1 | 0.154

tested on: SiHa; test: Antiproliferative activity against human SiHa cells assessed as inhibition of cell growth incubated for 4 hrs under anoxic condition and measured after 5 days regrowth under aerobic condition; format: functional, cell-based; conditions: not given
In short: (§3)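 Low-density monolayer antiproliferative assay. Cells exposed to prodrug for 4 h under aerobic or anoxic conditions, then regrown aerobically for 5 days. IC50 is the concentration giving 50% growth inhibition versus untreated controls. Mean values reported, CV <20%.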

Row | Compound | IC50 [µM]
3 | CN1CCN(C(=O)c2cc(N(CCBr)CCBr)c(S(C)(=O)=O)cc2[N+](=O)[O-])CC1 | 16

tested on: HCT-116; test: Antiproliferative activity against human HCT-116 cells in three-dimensional cell culture multicellular layer expressing NfsA of Escherichia coli assessed as fold change in plating efficiency at 10 uM; format: functional; conditions: not given
In short: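 Mixed MCLs of wild-type HCT116 with 3% NfsA_Ec-expressing cells, against 100% wild-type MCLs, exposed to 10 μM prodrug. Clonogenic plating efficiency measured. Fold change is the plating-efficiency ratio between wild-type and transfected MCLs. ≥3 independent experiments.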

Row | Compound | fold change (FC)
4 | CN1CCN(C(=O)c2cc(N(CCBr)CCBr)c(S(C)(=O)=O)cc2[N+](=O)[O-])CC1 | 1531

tested on: HCT-116; test: Antiproliferative activity against wild type human HCT-116 cells assessed as cell growth inhibition measured after 4 hrs; format: functional, cell-based; conditions: HCT-116, 4 h; in short: as §2

Row | Compound | IC50 [µM]
5 | CN1CCN(C(=O)c2cc(N(CCBr)CCBr)c(S(C)(=O)=O)cc2[N+](=O)[O-])CC1 | 102

tested on: NCI-H1299; test: Antiproliferative activity against wild type human NCI-H1299 cells assessed as cell growth inhibition measured after 4 hrs; format: functional, cell-based; conditions: NCI-H1299, 4 h; in short: as §2

Row | Compound | IC50 [µM]
6 | CN1CCN(C(=O)c2cc(N(CCBr)CCBr)c(S(C)(=O)=O)cc2[N+](=O)[O-])CC1 | 98

tested on: not listed separately; test: Selectivity ratio of IC50 for antiproliferative activity against wild type human HCT-116 cells to IC50 for antiproliferative activity against human HCT-116 cells expressing NfsA of Escherichia coli; format: functional; conditions: time 4 hrs; in short: as §1

Row | Compound | Ratio IC50
7 | CN1CCN(C(=O)c2cc(N(CCBr)CCBr)c(S(C)(=O)=O)cc2[N+](=O)[O-])CC1 | 1146

tested on: not listed separately; test: (§4) Selectivity ratio of IC50 for antiproliferative activity against human SiHa cells assessed as inhibition of cell growth under aerobic condition to IC50 for antiproliferative activity against human SiHa cells assessed as inhibition of cell growth under anoxic condition; format: functional; conditions: not given
In short: (§5)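 Hypoxic cytotoxicity ratio is aerobic IC50 divided by anoxic IC50. Each IC50 comes from a 4 h drug exposure under aerobic or anoxic conditions, followed by 5 days' aerobic regrowth, relative to untreated controls.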

Row | Compound | Ratio IC50
8 | CN1CCN(C(=O)c2cc(N(CCBr)CCBr)c(S(C)(=O)=O)cc2[N+](=O)[O-])CC1 | 15

tested on: HCT-116; test: Antiproliferative activity against human HCT-116 cells in three-dimensional cell culture multicellular layers assessed as log cell killing under anoxic condition at 100 uM; format: functional; conditions: not given
In short: (§6)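 HCT116 three-dimensional multicellular layers exposed to 100 μM prodrug under aerobic or anoxic conditions. Clonogenic survivors per MCL counted. Log cell kill = log CS(control) − log CS(treated). Mean of ≥3 independent experiments.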

Row | Compound | LCK
9 | CN1CCN(C(=O)c2cc(N(CCBr)CCBr)c(S(C)(=O)=O)cc2[N+](=O)[O-])CC1 | 0.016

tested on: HCT-116; test: Antiproliferative activity against human HCT-116 cells in three-dimensional cell culture multicellular layers assessed as log cell killing under aerobic condition at 100 uM; format: functional; conditions: not given; in short: as §6

Row | Compound | LCK
10 | CN1CCN(C(=O)c2cc(N(CCBr)CCBr)c(S(C)(=O)=O)cc2[N+](=O)[O-])CC1 | 2.3

tested on: HCT-116; test: Antiproliferative activity against human HCT-116 cells assessed as inhibition of cell growth incubated for 4 hrs under aerobic condition and measured after 5 days regrowth under aerobic condition; format: functional, cell-based; conditions: not given; in short: as §3

Row | Compound | IC50 [µM]
11 | CN1CCN(C(=O)c2cc(N(CCBr)CCBr)c(S(C)(=O)=O)cc2[N+](=O)[O-])CC1 | 160

tested on: not listed separately; test: Selectivity ratio of IC50 for antiproliferative activity against wild type human NCI-H1299 cells to IC50 for antiproliferative activity against human NCI-H1299 cells expressing NfsA of Escherichia coli; format: functional; conditions: time 4 hrs; in short: as §1

Row | Compound | Ratio IC50
12 | CN1CCN(C(=O)c2cc(N(CCBr)CCBr)c(S(C)(=O)=O)cc2[N+](=O)[O-])CC1 | 636

tested on: not listed separately; test: as §4, with “HCT-116” for “SiHa”, “cells overexpressing cytochrome P450 oxidoreductase” for “cells”; format: functional; conditions: not given; in short: as §5

Row | Compound | Ratio IC50
13 | CN1CCN(C(=O)c2cc(N(CCBr)CCBr)c(S(C)(=O)=O)cc2[N+](=O)[O-])CC1 | 93

tested on: not listed separately; test: Octanol/water partition coefficient, log D of the compound at pH 7.4; format: physicochemical; conditions: not given
In short: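 Octanol–water partition coefficient by shake-flask method at pH 7.4.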

Row | Compound | logD
14 | CN1CCN(C(=O)c2cc(N(CCBr)CCBr)c(S(C)(=O)=O)cc2[N+](=O)[O-])CC1 | 1.4

tested on: NCI-H1299; test: Antiproliferative activity against human NCI-H1299 cells expressing AKR1C3 assessed as cell growth inhibition measured after 4 hrs; format: functional, cell-based; conditions: NCI-H1299, 4 h; in short: as §2

Row | Compound | IC50 [µM]
15 | CN1CCN(C(=O)c2cc(N(CCBr)CCBr)c(S(C)(=O)=O)cc2[N+](=O)[O-])CC1 | 102

tested on: HCT-116; test: Antiproliferative activity against human HCT-116 cells expressing AKR1C3 assessed as cell growth inhibition measured after 4 hrs; format: functional, cell-based; conditions: HCT-116, 4 h; in short: as §2

Row | Compound | IC50 [µM]
16 | CN1CCN(C(=O)c2cc(N(CCBr)CCBr)c(S(C)(=O)=O)cc2[N+](=O)[O-])CC1 | 70

tested on: not listed separately; test: Selectivity ratio of IC50 for antiproliferative activity against human HCT-116 cells assessed as inhibition of cell growth under aerobic condition to IC50 for antiproliferative activity against human HCT-116 cells assessed as inhibition of cell growth under anoxic condition; format: functional; conditions: not given; in short: as §5

Row | Compound | Ratio IC50
17 | CN1CCN(C(=O)c2cc(N(CCBr)CCBr)c(S(C)(=O)=O)cc2[N+](=O)[O-])CC1 | 6.6

tested on: HCT-116; test: Antiproliferative activity against human HCT-116 cells overexpressing cytochrome P450 oxidoreductase assessed as inhibition of cell growth incubated for 4 hrs under anoxic condition and measured after 5 days regrowth under aerobic condition; format: functional, cell-based; conditions: not given; in short: as §3

Row | Compound | IC50 [µM]
18 | CN1CCN(C(=O)c2cc(N(CCBr)CCBr)c(S(C)(=O)=O)cc2[N+](=O)[O-])CC1 | 0.88

tested on: not listed separately; test: Selectivity ratio of IC50 for antiproliferative activity against wild type human HCT-116 cells to IC50 for antiproliferative activity against human HCT-116 cells expressing AKR1C3; format: functional; conditions: time 4 hrs; in short: as §1

Row | Compound | Ratio IC50
19 | CN1CCN(C(=O)c2cc(N(CCBr)CCBr)c(S(C)(=O)=O)cc2[N+](=O)[O-])CC1 | 1.5

tested on: SiHa; test: Antiproliferative activity against human SiHa cells assessed as inhibition of cell growth incubated for 4 hrs under aerobic condition and measured after 5 days regrowth under aerobic condition; format: functional, cell-based; conditions: not given; in short: as §3

Row | Compound | IC50 [µM]
20 | CN1CCN(C(=O)c2cc(N(CCBr)CCBr)c(S(C)(=O)=O)cc2[N+](=O)[O-])CC1 | 241

tested on: HCT-116; test: Antiproliferative activity against human HCT-116 cells in three-dimensional cell culture multicellular layer expressing AKR1C3 assessed as fold change in plating efficiency at 10 uM; format: functional; conditions: not given
In short: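 100% AKR1C3-expressing HCT116 MCLs, against wild-type HCT116 MCLs, exposed to 10 μM prodrug. Clonogenic plating efficiency measured. Fold change is the plating-efficiency ratio between wild-type and transfected MCLs. ≥3 independent experiments.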

Row | Compound | fold change (FC)
21 | CN1CCN(C(=O)c2cc(N(CCBr)CCBr)c(S(C)(=O)=O)cc2[N+](=O)[O-])CC1 | 1.1

tested on: HCT-116; test: Antiproliferative activity against human HCT-116 cells overexpressing cytochrome P450 oxidoreductase assessed as inhibition of cell growth incubated for 4 hrs under aerobic condition and measured after 5 days regrowth under aerobic condition; format: functional, cell-based; conditions: not given; in short: as §3

Row | Compound | IC50 [µM]
22 | CN1CCN(C(=O)c2cc(N(CCBr)CCBr)c(S(C)(=O)=O)cc2[N+](=O)[O-])CC1 | 82

tested on: HCT-116; test: Antiproliferative activity against human HCT-116 cells assessed as inhibition of cell growth incubated for 4 hrs under anoxic condition and measured after 5 days regrowth under aerobic condition; format: functional, cell-based; conditions: not given; in short: as §3

Row | Compound | IC50 [µM]
23 | CN1CCN(C(=O)c2cc(N(CCBr)CCBr)c(S(C)(=O)=O)cc2[N+](=O)[O-])CC1 | 24

tested on: HCT-116; test: Antiproliferative activity against human HCT-116 cells expressing NfsA of Escherichia coli assessed as cell growth inhibition measured after 4 hrs; format: functional; conditions: HCT-116, 4 h; in short: as §2

Row | Compound | IC50 [µM]
24 | CN1CCN(C(=O)c2cc(N(CCBr)CCBr)c(S(C)(=O)=O)cc2[N+](=O)[O-])CC1 | 0.089
